What all share (assay type): functional
The subject of assay [1] is Staphylococcus aureus. In words: Antibacterial activity against methicillin-resistant Staphylococcus aureus ATCC 43300 after overnight incubation by broth dilution method. A digest of the protocol:
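CLSI broth dilution MIC in Mueller-Hinton broth. Compounds were dissolved in methanol, diluted in broth, and tested over a two-fold range, with final methanol 1.25% in the top well. Inoculum was colonies in saline after 18–24 h growth at 37 °C in 5% CO2. Plates ran 24 h at 37 °C. MIC was the lowest concentration preventing visible growth. Duplicate wells, drug-free and solvent controls.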

The test system of assay [2] is Staphylococcus aureus. Nature of the assay: Antibacterial activity against Staphylococcus aureus ATCC 29213 after overnight incubation by broth dilution method. A digest of the protocol: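 CLSI broth microdilution MIC. Compounds dissolved in methanol, diluted to working solution in Mueller-Hinton broth. Strain recovered in broth 18–24 h at 37 °C, 5% CO2; colonies suspended in saline for inoculum. Final test range 0.016–32, plates incubated 24 h at 37 °C. MIC read as the lowest concentration preventing visible growth. Duplicates, with drug-free and solvent-blank columns; final methanol 1.25%.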

The next assay concerns Enterococcus faecalis. In words: Antibacterial activity against Enterococcus faecalis ATCC 29212 after overnight incubation by broth dilution method. A digest of the protocol: (§1)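 CLSI broth microdilution MIC. Compounds dissolved in methanol, diluted to working solution in Brain Heart Infusion broth. Organisms recovered in broth 18–24 h at 37 °C, 5% CO2; inoculum from colonies suspended in saline. Test range 0.016–32 (final), incubated 24 h at 37 °C. MIC taken as the lowest concentration inhibiting visible growth. Run in duplicate with drug-free and solvent-blank columns; final methanol 1.25%.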

In a further assay the test system is Enterococcus faecium. In words: Antibacterial activity against Enterococcus faecium ATCC 35667 after overnight incubation by broth dilution method. A digest of the protocol:
as §1

Assay [3] concerns Staphylococcus aureus. Nature of the assay: Antibacterial activity against methicillin-resistant Staphylococcus aureus ATCC 43300 infected in neutropenic mouse assessed as mouse survival rate at 40 mg/kg, iv administered 1 hr post infection relative to control. Particulars: ATCC 43300, iv. A digest of the protocol:
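Female ICR mice (23–25 g) were made neutropenic with cyclophosphamide ip, 150 mg/kg 4 days and 100 mg/kg 1 day before infection. They were infected ip with 0.5 mL of ~10⁷ CFU/mL MRSA, then given compound iv at 40 mg/kg 1 h post-infection, with tiamulin given the same way as comparator. 10 mice per group; survival recorded.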

This note sets out measurements from ChEMBL document CHEMBL3994615, “Design, synthesis and antibacterial evaluation of novel pleuromutilin derivatives possessing piperazine linker” (2017).

Converted amounts (≈) assume the structure as drawn.

In the case of `C=C[C@]1(C)C[C@@H](OC(=O)CN2CCN(C(=O)CN3CCN(c4ccc(O)cc4)CC3)CC2)[C@]2(C)[C@H](C)CC[C@]3(CCC(=O)[C@H]32)[C@@H](C)[C@@H]1O`, the MIC against Staphylococcus aureus [1] was 1 mg/L (≈ 1.5 µM); in the assay with Staphylococcus aureus [2] it was 2 mg/L (≈ 3.01 µM); against Enterococcus faecalis, 8 mg/L (≈ 12 µM); in the assay on Enterococcus faecium, > 32 mg/L.
As for `C=C[C@]1(C)C[C@@H](OC(=O)CN2CCN(C(=O)CCl)CC2)[C@]2(C)[C@H](C)CC[C@]3(CCC(=O)[C@H]32)[C@@H](C)[C@@H]1O`, the MIC in the assay with Staphylococcus aureus [1], with Staphylococcus aureus [2], in the assay on Enterococcus faecalis and in the assay with Enterococcus faecium was > 32 mg/L in each case.
As to `C=C[C@]1(C)C[C@@H](OC(=O)CN2CCN(C(=O)CN3CCN(c4ccccc4O)CC3)CC2)[C@]2(C)[C@H](C)CC[C@]3(CCC(=O)[C@H]32)[C@@H](C)[C@@H]1O`, the MIC against Staphylococcus aureus [1] was 0.5 mg/L (≈ 0.752 µM); against Staphylococcus aureus [2], 1 mg/L (≈ 1.5 µM); in the assay on Enterococcus faecalis it was 2 mg/L (≈ 3.01 µM); against Enterococcus faecium, > 32 mg/L.
In the case of `C=C[C@]1(C)C[C@@H](OC(=O)CO)[C@]2(C)[C@H](C)CC[C@]3(CCC(=O)[C@H]32)[C@@H](C)[C@@H]1O` [PLEUROMULIN], the MIC in the assay on Staphylococcus aureus [1] is 2 mg/L (≈ 5.28 µM); against Staphylococcus aureus [2], 8 mg/L (≈ 21.1 µM); against Enterococcus faecalis, 16 mg/L (≈ 42.3 µM); against Enterococcus faecium, > 32 mg/L.
On to `C=C[C@]1(C)C[C@@H](OC(=O)CN2CCN(C(=O)CN3CCN(c4ccccc4)CC3)CC2)[C@]2(C)[C@H](C)CC[C@]3(CCC(=O)[C@H]32)[C@@H](C)[C@@H]1O`, for which the MIC is 0.125 mg/L (≈ 0.193 µM) with Staphylococcus aureus [1], 0.25 mg/L (≈ 0.385 µM) in the assay with Staphylococcus aureus [2], 4 mg/L (≈ 6.16 µM) against Enterococcus faecalis and > 32 mg/L against Enterococcus faecium.
With `C=C[C@]1(C)C[C@@H](OC(=O)CN2CCN(C(=O)CN3CCN(c4cccc(O)c4)CC3)CC2)[C@]2(C)[C@H](C)CC[C@]3(CCC(=O)[C@H]32)[C@@H](C)[C@@H]1O`, the MIC against Staphylococcus aureus [1] was 0.25 mg/L (≈ 0.376 µM); in the assay with Staphylococcus aureus [2], 0.5 mg/L (≈ 0.752 µM); in the assay with Enterococcus faecalis it was 2 mg/L (≈ 3.01 µM); against Enterococcus faecium it was > 32 mg/L.
Turning to `C=C[C@]1(C)C[C@@H](OC(=O)CN2CCN(C(=O)CN3CCN(c4ccc(C)cc4)CC3)CC2)[C@]2(C)[C@H](C)CC[C@]3(CCC(=O)[C@H]32)[C@@H](C)[C@@H]1O`, the minimal inhibitory concentration (MIC) in the assay on Staphylococcus aureus [1] is 0.125 mg/L (≈ 0.189 µM); against Staphylococcus aureus [2], 0.25 mg/L (≈ 0.377 µM); against Enterococcus faecalis, 2 mg/L (≈ 3.02 µM); against Enterococcus faecium it was > 32 mg/L.
`C=C[C@]1(C)C[C@@H](OC(=O)CSCCN(CC)CC)[C@]2(C)[C@H](C)CC[C@]3(CCC(=O)[C@H]32)[C@@H](C)[C@@H]1O` [TIAMULIN]: the MIC in the assay with Staphylococcus aureus [1] was 0.125 mg/L (≈ 0.253 µM); against Staphylococcus aureus [2] it was 0.5 mg/L (≈ 1.01 µM); against Enterococcus faecalis it was 2 mg/L (≈ 4.05 µM); with Enterococcus faecium it was > 32 mg/L. In addition, the survival at 40 mg/kg in the assay on Staphylococcus aureus [3] stood at 10%.
Take `C=C[C@]1(C)C[C@@H](OC(=O)CSC(C)(C)CNC(=O)[C@H](N)C(C)C)[C@]2(C)[C@H](C)CC[C@]3(CCC(=O)[C@H]32)[C@@H](C)[C@@H]1O` [VALNEMULIN]: the MIC in the assay on Staphylococcus aureus [1] was 0.03 mg/L (≈ 0.0531 µM); in the assay with Staphylococcus aureus [2], 0.125 mg/L (≈ 0.221 µM); against Enterococcus faecalis, 1 mg/L (≈ 1.77 µM); in the assay on Enterococcus faecium, > 32 mg/L.
As to `C=C[C@]1(C)C[C@@H](OC(=O)CN2CCN(C(=O)CN3CCN(c4ccc([N+](=O)[O-])cc4)CC3)CC2)[C@]2(C)[C@H](C)CC[C@]3(CCC(=O)[C@H]32)[C@@H](C)[C@@H]1O`, the minimal inhibitory concentration (MIC) in the assay on Staphylococcus aureus [1] was 0.015 mg/L (≈ 0.0216 µM); in the assay with Staphylococcus aureus [2] it was 0.125 mg/L (≈ 0.18 µM); with Enterococcus faecalis it was 1 mg/L (≈ 1.44 µM); in the assay with Enterococcus faecium it was > 32 mg/L.
Take `C=C[C@]1(C)C[C@@H](OC(=O)CN2CCN(C(=O)CN3CCN(c4cccc([N+](=O)[O-])c4)CC3)CC2)[C@]2(C)[C@H](C)CC[C@]3(CCC(=O)[C@H]32)[C@@H](C)[C@@H]1O`: the MIC is 0.0625 mg/L (≈ 0.0901 µM) with Staphylococcus aureus [1], 0.25 mg/L (≈ 0.36 µM) in the assay with Staphylococcus aureus [2], 2 mg/L (≈ 2.88 µM) in the assay on Enterococcus faecalis and > 32 mg/L against Enterococcus faecium.
For the compound `C=C[C@]1(C)C[C@@H](OC(=O)CN2CCN(C(=O)CN3CCN(c4cccc(OC)c4)CC3)CC2)[C@]2(C)[C@H](C)CC[C@]3(CCC(=O)[C@H]32)[C@@H](C)[C@@H]1O`, the MIC against Staphylococcus aureus [1] is 0.25 mg/L (≈ 0.368 µM); in the assay on Staphylococcus aureus [2], 0.25 mg/L (≈ 0.368 µM); in the assay with Enterococcus faecalis, 2 mg/L (≈ 2.95 µM); against Enterococcus faecium, > 32 mg/L.
As to `C=C[C@]1(C)C[C@@H](OC(=O)CN2CCN(C(=O)CN3CCN(c4ccccc4OC)CC3)CC2)[C@]2(C)[C@H](C)CC[C@]3(CCC(=O)[C@H]32)[C@@H](C)[C@@H]1O`, the MIC against Staphylococcus aureus [1] was 0.5 mg/L (≈ 0.736 µM); in the assay on Staphylococcus aureus [2], 0.5 mg/L (≈ 0.736 µM); with Enterococcus faecalis, 4 mg/L (≈ 5.89 µM); against Enterococcus faecium, > 32 mg/L.
Regarding `C=C[C@]1(C)C[C@@H](OC(=O)CN2CCN(C(=O)CN3CCN(c4ccccc4Cl)CC3)CC2)[C@]2(C)[C@H](C)CC[C@]3(CCC(=O)[C@H]32)[C@@H](C)[C@@H]1O`, the MIC in the assay with Staphylococcus aureus [1] is 0.015 mg/L (≈ 0.022 µM); against Staphylococcus aureus [2] it was 0.5 mg/L (≈ 0.732 µM); in the assay on Enterococcus faecalis, 4 mg/L (≈ 5.85 µM); against Enterococcus faecium it was > 32 mg/L.
`C=C[C@]1(C)C[C@@H](OC(=O)CN2CCN(C(=O)CN3CCN(c4ccc(Cl)cc4)CC3)CC2)[C@]2(C)[C@H](C)CC[C@]3(CCC(=O)[C@H]32)[C@@H](C)[C@@H]1O`: the MIC is 0.015 mg/L (≈ 0.022 µM) in the assay with Staphylococcus aureus [1], 0.125 mg/L (≈ 0.183 µM) against Staphylococcus aureus [2], 2 mg/L (≈ 2.93 µM) in the assay on Enterococcus faecalis and > 32 mg/L in the assay with Enterococcus faecium. Also, in the assay on Staphylococcus aureus [3], the survival at 40 mg/kg turned out to be 50%.
Turning to `C=C[C@]1(C)C[C@@H](OC(=O)CN2CCNCC2)[C@]2(C)[C@H](C)CC[C@]3(CCC(=O)[C@H]32)[C@@H](C)[C@@H]1O`, the MIC in the assay with Staphylococcus aureus [1] was 1 mg/L (≈ 2.24 µM); in the assay with Staphylococcus aureus [2], 2 mg/L (≈ 4.48 µM); against Enterococcus faecalis, 8 mg/L (≈ 17.9 µM); in the assay with Enterococcus faecium, > 32 mg/L.
For `C=C[C@]1(C)C[C@@H](OC(=O)CN2CCN(C(=O)CN3CCN(c4ccc(OC)cc4)CC3)CC2)[C@]2(C)[C@H](C)CC[C@]3(CCC(=O)[C@H]32)[C@@H](C)[C@@H]1O`, the MIC with Staphylococcus aureus [1] is 0.25 mg/L (≈ 0.368 µM); in the assay on Staphylococcus aureus [2], 0.5 mg/L (≈ 0.736 µM); in the assay with Enterococcus faecalis it was 2 mg/L (≈ 2.95 µM); in the assay with Enterococcus faecium, > 32 mg/L.
With `C=C[C@]1(C)C[C@@H](OC(=O)CN2CCN(C(=O)CN3CCN(c4cccc(Cl)c4)CC3)CC2)[C@]2(C)[C@H](C)CC[C@]3(CCC(=O)[C@H]32)[C@@H](C)[C@@H]1O`, the minimal inhibitory concentration (MIC) was 0.03 mg/L (≈ 0.0439 µM) in the assay with Staphylococcus aureus [1], 0.25 mg/L (≈ 0.366 µM) against Staphylococcus aureus [2], 2 mg/L (≈ 2.93 µM) in the assay on Enterococcus faecalis and > 32 mg/L with Enterococcus faecium.
The matching figures for `C=C[C@]1(C)C[C@@H](OC(=O)CN2CCN(C(=O)CN3CCN(c4ccccc4[N+](=O)[O-])CC3)CC2)[C@]2(C)[C@H](C)CC[C@]3(CCC(=O)[C@H]32)[C@@H](C)[C@@H]1O`: 0.0625 mg/L (≈ 0.0901 µM), 0.0625 mg/L (≈ 0.0901 µM), 2 mg/L (≈ 2.88 µM) and > 32 mg/L.
For `C=C[C@]1(C)C[C@@H](OC(=O)CN2CCN(C(=O)CN3CCN(C)CC3)CC2)[C@]2(C)[C@H](C)CC[C@]3(CCC(=O)[C@H]32)[C@@H](C)[C@@H]1O`, the MIC in the assay with Staphylococcus aureus [1] was 0.125 mg/L (≈ 0.213 µM); in the assay with Staphylococcus aureus [2], 0.5 mg/L (≈ 0.852 µM); with Enterococcus faecalis it was 2 mg/L (≈ 3.41 µM); against Enterococcus faecium it was > 32 mg/L.
In the same order, the values of `C=C[C@]1(C)C[C@@H](OC(=O)CN2CCN(C(=O)CN3CCN(c4ccccc4C)CC3)CC2)[C@]2(C)[C@H](C)CC[C@]3(CCC(=O)[C@H]32)[C@@H](C)[C@@H]1O` are 0.0625 mg/L (≈ 0.0943 µM), 0.25 mg/L (≈ 0.377 µM), 2 mg/L (≈ 3.02 µM) and > 32 mg/L.
Regarding `C=C[C@]1(C)C[C@@H](OC(=O)CN2CCN(C(=O)CN3CCN(c4cccc(C)c4)CC3)CC2)[C@]2(C)[C@H](C)CC[C@]3(CCC(=O)[C@H]32)[C@@H](C)[C@@H]1O`, the MIC against Staphylococcus aureus [1] was 0.25 mg/L (≈ 0.377 µM); in the assay with Staphylococcus aureus [2] it was 0.5 mg/L (≈ 0.754 µM); in the assay with Enterococcus faecalis, 4 mg/L (≈ 6.03 µM); against Enterococcus faecium it was > 32 mg/L.
Consider `C=C[C@]1(C)C[C@@H](OC(=O)CS[C@@H]2C[C@H]3CC[C@@H](C2)N3C)[C@]2(C)[C@H](C)CC[C@]3(CCC(=O)[C@H]32)[C@@H](C)[C@@H]1O` [RETAPAMULIN], for which the MIC against Staphylococcus aureus [1] was 0.0625 mg/L (≈ 0.121 µM); against Staphylococcus aureus [2] it was 0.0625 mg/L (≈ 0.121 µM); with Enterococcus faecium, > 32 mg/L.
